Experiment [1] addresses T1, Sarcoplasmic/endoplasmic reticulum calcium ATPase 1 (Oryctolagus cuniculus, UniProt P04191). Briefly: Binding affinity to rabbit skeletal muscle SERCA1a preincubated for 5 mins followed by Mg-ATP addition measured over 6 mins by spectrophotometric analysis. The method, boiled down: (§1)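 Rabbit skeletal muscle SR-purified SERCA1a (1 mg/mL) equilibrated in E2 state: 1 mM EGTA, 1 mM Mg2+, 10 mM Tes pH 7.5, 100 mM KCl. 10 μg protein plus compound (1.25–100 μM) preincubated 5 min at 23 °C in ATP-regenerating medium (0.1 mM Ca2+, 1 mM PEP, pyruvate kinase, lactate dehydrogenase, 0.175 mM NADH). Started with 5 mM Mg-ATP; A340 read over 6 min; three repeats.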

Another experiment deals with CCRF-CEM. Briefly: Cytotoxicity against human CCRF-CEM cells assessed as cell viability after 24 hrs by MTT assay. The format is functional, cell-based. The method, boiled down: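 Human acute lymphoblastic leukemia CCRF-CEM cells seeded at 4 × 10^4 cells/well and exposed 24 h to a range of compound concentrations. Viability read by MTT. Doxorubicin served as positive control and 0.1% DMSO as solvent control. IC50 derived by nonlinear regression. Data are means ± SD of three independent experiments.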
In general terms: Formazan colour is commonly taken as a measure of viable cells.

The species named for a further experiment is Sus scrofa. The experiment is described as follows: Inhibition of pig kidney outer medulla Na+,K+-ATPase at 50 uM relative to control. The procedure, abridged: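 Purified pig kidney outer medulla Na+,K+-ATPase membranes. Steady-state activity at 37 °C in 130 mM NaCl, 20 mM KCl, 4 mM MgCl2, 3 mM ATP, 20 mM histidine pH 7.4. Read-out is phosphate liberation, with 1 mM ouabain as the nonspecific ATPase blank. Compounds tested over 1–50 μM.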

The target of experiment [2] is T1, Sarcoplasmic/endoplasmic reticulum calcium ATPase 1. Briefly: Binding affinity to rabbit hind leg muscle SERCA1a by pyruvate kinase and lactate dehydrogenase coupled assay. The method, boiled down: as §1
A short description of experiment [3]: Inhibition of Wistar rat stomach H+,K+-ATPase after 1 hr.

A value given as a limit tells only on which side of the number the result lay.

T1 sequence (P04191 whole entry): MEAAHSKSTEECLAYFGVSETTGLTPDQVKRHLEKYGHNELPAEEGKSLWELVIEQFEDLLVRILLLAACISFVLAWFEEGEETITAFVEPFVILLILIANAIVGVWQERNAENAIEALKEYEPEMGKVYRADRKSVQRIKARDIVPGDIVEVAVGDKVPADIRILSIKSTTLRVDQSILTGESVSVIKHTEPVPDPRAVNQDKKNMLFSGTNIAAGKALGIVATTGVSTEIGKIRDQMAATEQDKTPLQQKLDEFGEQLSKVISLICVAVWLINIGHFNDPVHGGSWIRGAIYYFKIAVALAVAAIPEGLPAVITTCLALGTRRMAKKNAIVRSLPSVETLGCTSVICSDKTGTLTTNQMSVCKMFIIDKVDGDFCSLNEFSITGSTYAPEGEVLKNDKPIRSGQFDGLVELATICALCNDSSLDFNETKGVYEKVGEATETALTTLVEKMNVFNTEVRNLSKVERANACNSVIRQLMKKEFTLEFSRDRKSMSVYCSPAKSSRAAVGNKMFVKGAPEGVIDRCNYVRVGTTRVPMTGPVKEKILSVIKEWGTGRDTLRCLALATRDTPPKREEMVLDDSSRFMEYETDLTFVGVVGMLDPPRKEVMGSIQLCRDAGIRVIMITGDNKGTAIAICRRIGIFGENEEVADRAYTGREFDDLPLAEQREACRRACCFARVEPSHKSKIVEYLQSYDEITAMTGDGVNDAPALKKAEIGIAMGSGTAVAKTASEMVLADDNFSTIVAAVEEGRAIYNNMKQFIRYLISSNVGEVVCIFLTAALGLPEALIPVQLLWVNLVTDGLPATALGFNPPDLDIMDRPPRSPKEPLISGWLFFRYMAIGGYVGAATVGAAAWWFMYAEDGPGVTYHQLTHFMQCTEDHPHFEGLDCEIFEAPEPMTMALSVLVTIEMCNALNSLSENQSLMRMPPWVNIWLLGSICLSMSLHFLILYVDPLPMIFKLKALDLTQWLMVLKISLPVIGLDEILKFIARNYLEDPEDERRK

The Kd is the equilibrium constant for the complex coming apart. As for `C=CC(=C)CC[C@]1(C)[C@H](C)C[C@H](OC(=O)/C=C/c2ccccc2)[C@@]23C(=C[C@H](O)C[C@@H]12)[C@@H](OC(C)=O)O[C@H]3OC(C)=O`, the dissociation constant (Kd) in experiment [1] was determined as 48.1 µM.
On the same count and under the same terms, the result for `CC(=O)O[C@H]1O[C@@H](OC(C)=O)[C@]23C1=C[C@H](O)C[C@H]2[C@](C)(CCC1=CCOOC1)[C@H](C)C[C@@H]3OC(=O)/C=C/c1ccccc1` reads 22.3 µM.
As a reminder, the IC50 is the concentration at which inhibition is half-maximal. In general, inhibition refers to the percentage by which the read-out fell short of the control. Turning to `C=C/C(C)=C/C[C@]1(C)[C@H](C)[C@@H](O)[C@H](O)[C@@]23C(=C[C@H](OC)C[C@@H]12)[C@@H](O)O[C@H]3O`, in experiment [1], the dissociation constant (Kd) was above 100 µM. In addition, the IC50 with CCRF-CEM is 4.3 µM. Also, the inhibition in the experiment listed under Sus scrofa was 6.55%.
Consider `C=CC(=C)CC[C@]1(C)[C@H](C)C[C@H](O)[C@@]23C(=C[C@@H](OC(=O)/C=C/c4ccccc4)C[C@@H]12)[C@@H](OC(C)=O)O[C@H]3OC(C)=O`, for which, in experiment [1], the Kd was 32.1 µM.
As for `C=CC(=C)CC[C@]1(C)[C@H](C)C[C@H](OC(=O)CC(O)CCCCCCCCC)[C@@]23C(=C[C@H](O)C[C@@H]12)[C@@H](OC(C)=O)O[C@H]3OC(C)=O` (stereo partly drawn), the Kd in experiment [1] worked out at 7.5 µM. Also, the inhibition in the experiment filed under Sus scrofa came to 26.3%.
As for `C[C@H]1O[C@@H](O[C@H]2CC[C@@]3(C)[C@@H](CC[C@]4(C)[C@@H]3C=C[C@]35OC[C@@]6(CCC(C)(C)C[C@H]63)[C@H](O)C[C@]54C)[C@]2(C)CO)[C@H](O)[C@@H](O[C@@H]2O[C@H](CO)[C@@H](O)[C@H](O)[C@H]2O)[C@@H]1O`, the dissociation constant (Kd) in experiment [2] came out at 50 µM.
As for `C=C/C(C)=C/C[C@]1(C)[C@H](C)[C@@H](OC(=O)CCC)[C@H](O)[C@@]23C(=C[C@H](OC)C[C@@H]12)[C@@H](OC(=O)CCC)O[C@H]3OC(C)=O`, in experiment [1], the dissociation constant (Kd) was 10.1 µM. The 50% inhibitory concentration (IC50) in the experiment with CCRF-CEM was 0.7 µM. The inhibition in the experiment listed under Sus scrofa amounted to 4.41%.
In experiment [3], IVERMECTIN displayed an IC50 of 7.59 µM.
On to `C=C/C(C)=C/C[C@]1(C)[C@H](C)C[C@H](OC(C)=O)[C@@]23C(=C[C@H](OC(=O)c4ccc(O)cc4)C[C@@H]12)[C@@H](OC(C)=O)O[C@H]3OC(C)=O`, for which the Kd in experiment [1] turned out to be 20.1 µM. Moreover, the half-inhibitory concentration (IC50) with CCRF-CEM was determined as 1.2 µM.
For the compound `C=C/C(C)=C/C[C@]1(C)[C@H](C)CC[C@@]23C(=CC(=O)C[C@@H]12)[C@@H](OC(C)=O)O[C@H]3OC(C)=O`, the Kd in experiment [1] was found to be 96.5 µM.
For `C[C@H](C[C@H](O)[C@H]1OC1(C)C)C1=C2C[C@H](O)[C@H]3[C@@]4(C)CCC(=O)C(C)(C)[C@@H]4CC[C@]3(C)[C@@]2(C)CC1` [ALISOL B], the Kd in experiment [2] is 27 µM.
For the compound `C=CC(=C)[C@H](O)C[C@]1(C)[C@H](C)C[C@H](OC(=O)CC(O)CCCCCCCCC)[C@@]23C(=C[C@H](O)C[C@@H]12)[C@@H](OC(C)=O)O[C@H]3OC(C)=O` (stereo partly drawn), in experiment [1], the Kd came to 31.5 µM.
For the compound `C=C/C(C)=C/C[C@]1(C)[C@H](C)C[C@H](O)[C@@]23C(=C[C@H](OC(=O)c4ccc(O)cc4)C[C@@H]12)[C@@H](OC(C)=O)O[C@H]3OC(C)=O` [CASEARBORIN D], the Kd in experiment [1] is 2 µM. Moreover, in the experiment on CCRF-CEM, the IC50 was 1.1 µM. This compound yielded an inhibition in the experiment filed under Sus scrofa of 23.8%.
Consider `C=CC(=C)CC[C@]1(C)[C@H](C)CC[C@@]23C(C[C@H](OC(C)=O)C[C@@H]12)[C@@H](OC(C)=O)O[C@H]3OC(C)=O` (stereo partly drawn), for which, in experiment [1], the Kd stood at 103 µM. For the same compound, the concentration for half-maximal inhibition (IC50) with CCRF-CEM worked out at 12 µM.
